Rows were chosen to be rich in hits. Some 2.3% of all compounds tested hit in one or more screens of this group.
TRPC6 activator: mouse TRPC6 channel activation. Q61143. HEK293-TRPC6 membrane potential dye fluorescence; active compounds read high. B-score at 10 µM. 310,000 compounds, 0.13% hits. AID 2550;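 active means B-score of the integrated fluorescence ratio above library mean plus 3 SD, and starting fluorescence ratio within library mean plus 5 SD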;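 further: higher score means more depolarization so channel activation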
TRPC4 potent: allosterically enhances the mouse TRPC4 cation channel; Q9QUQ5; HEK293 TRPC4beta/mu-opioid, DAMGO EC20, Fluo-4 Ca2+ flux; active compounds read high; B-score at 10 µM; 310,000 compounds, 0.42% hits;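 active means B-score of calcium response area above 5 SD of library B-scores, with initial fluorescence ratio within 5 SD of library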;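 further: B-score of integrated fluorescence ratio over time as area under calcium response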
Target sequence (Q9QUQ5 whole entry, looked up): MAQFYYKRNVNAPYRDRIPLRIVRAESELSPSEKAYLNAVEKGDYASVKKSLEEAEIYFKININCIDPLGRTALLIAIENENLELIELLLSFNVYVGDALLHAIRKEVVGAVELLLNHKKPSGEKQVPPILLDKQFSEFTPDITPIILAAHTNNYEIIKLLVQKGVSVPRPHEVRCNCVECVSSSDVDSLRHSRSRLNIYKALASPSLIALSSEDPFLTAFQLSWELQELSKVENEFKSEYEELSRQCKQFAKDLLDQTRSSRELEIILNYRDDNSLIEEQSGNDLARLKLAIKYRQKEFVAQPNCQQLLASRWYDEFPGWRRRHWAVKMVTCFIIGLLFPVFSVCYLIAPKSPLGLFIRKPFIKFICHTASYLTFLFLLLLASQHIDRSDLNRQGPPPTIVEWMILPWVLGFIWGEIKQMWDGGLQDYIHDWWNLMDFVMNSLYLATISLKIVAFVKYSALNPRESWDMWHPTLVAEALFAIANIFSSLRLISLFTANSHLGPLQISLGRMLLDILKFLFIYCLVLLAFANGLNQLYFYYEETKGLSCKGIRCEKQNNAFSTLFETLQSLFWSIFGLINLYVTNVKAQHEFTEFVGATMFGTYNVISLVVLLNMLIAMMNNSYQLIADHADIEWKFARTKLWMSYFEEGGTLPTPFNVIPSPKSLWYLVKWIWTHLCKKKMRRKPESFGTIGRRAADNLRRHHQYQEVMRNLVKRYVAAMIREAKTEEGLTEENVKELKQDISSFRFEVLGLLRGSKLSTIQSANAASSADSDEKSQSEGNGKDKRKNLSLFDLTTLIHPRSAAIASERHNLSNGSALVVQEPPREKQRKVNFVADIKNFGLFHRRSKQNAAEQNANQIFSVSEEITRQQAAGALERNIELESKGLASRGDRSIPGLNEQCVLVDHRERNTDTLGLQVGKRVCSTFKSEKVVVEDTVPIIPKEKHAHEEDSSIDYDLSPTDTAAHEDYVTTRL
TRPC4 block: TRPC4 (mouse) channel inhibition; HEK293 TRPC4beta/mu-opioid, DAMGO-evoked Fluo4 calcium flux; active compounds read low; B-score at 10 µM; 300,000 compounds, 0.39% hits;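 active means B-score over 3 SD under the library average, no early fluorescence shift, positive overall ratio signal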
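Test system – stable TRPC4beta/mu-opioid receptor HEK293 cells · Probe or stimulus – DAMGO, a submaximal dose followed by a maximal one · Dosing – one concentration per compound · Signal – Fluo4 calcium fluorescence by kinetic imaging, 5 s 1 Hz baseline · Evaluation – per-well B score of integrated baseline-normalized Fluo4 ratio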
TRPC6 inhibitor: blocks the mouse TRPC6 cation channel. Q61143. HEK293-TRPC6, membrane potential dye, ACh-evoked depolarization; active compounds read low. 310,000 compounds, 1.1% hits. B-score at 10 µM;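 active means B-score under library mean minus 3 SD, initial fluorescence not abnormally high, positive integrated signal ratio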;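 further: B-score derived from integrated fluorescence ratio over the kinetic read; more negative B-score means stronger inhibition of depolarization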
TRPC4 agonist: TRPC4 (mouse) channel activation; Q9QUQ5; HEK293 TRPC4beta/mu-opioid, Fluo4 calcium fluorescence; active compounds read high; B-score at 10 µM; 310,000 compounds, 0.49% hits; AID 2237;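 active means B-score above 5 SD of library B-scores, and initial fluorescence ratio not above library mean plus 5 SD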;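 further: positive B-score marks a calcium rise read as TRPC4 activation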
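System – HEK293 cells stably co-expressing mouse TRPC4beta and mu-opioid receptor · Signal – Fluo4 calcium-sensitive dye fluorescence, kinetic, 1 Hz baseline · Benchmarks – buffer (low) and maximal DAMGO (high) · Read-out – B score of integrated fluorescence ratio per well · Incubation – dye loading 45 min room temperature, 110 s kinetic read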
TRPC4 spec 2: second selectivity test of TRPC6 inhibitors: effect on mouse TRPC4; shares compounds with TRPC6 inhibitor; HEK293 TRPC4/MOR, membrane potential dye fluorescence; channel activated by saturating DAMGO dose; inhibition, % at 10 µM; 920 compounds, 42% hits; AID 2776;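 active means compounds whose fluorescence signal differed from control wells by over 3 SD, either direction, in both duplicate plates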
TRPC4 spec: selectivity of TRPC6 inhibitors: effect on mouse TRPC4; shares compounds with TRPC6 inhibitor; HEK293 TRPC4/mu-opioid, membrane potential fluorescence; activity change, negative = inhibition, % at 10 µM; 920 compounds, 61% hits; AID 2777;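 active means rise or fall in signal beyond 3 SD of buffer-only wells in both replicate plates, either sign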;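 further: integrated kinetic ratio of fluorescence range over baseline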
HEK293 MPD ctr 2-1: parental HEK293 nonspecific activity of TRPC6 inhibitors, second screen. shares compounds with TRPC6 inhibitor. parental HEK293 membrane potential dye fluorescence; maximal acetylcholine challenge after compound addition. signal change vs control, % at 10 µM. 920 compounds, 31% hits;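 active means membrane potential signal moving either way by over 3 SD of the maximum-effect control, in both duplicate plates, meaning non-specific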
HEK293 MPD ctr-1: checks TRPC6 inhibitor effects in parental HEK293 cells. shares compounds with TRPC6 inhibitor. parental HEK293 membrane potential dye fluorescence. membrane potential signal change, % at 10 µM. 920 compounds, 60% hits. AID 2780;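 active means membrane potential signal shifting up or down by more than 3 SD of buffer-only wells, on both duplicate plates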
HEK293 MPD ctr-2: parental HEK293 nonspecific activity of TRPC6 modulators; shares compounds with TRPC6 inhibitor; membrane potential dye fluorescence; membrane potential signal change, % at 10 µM; 2,400 compounds, 51% hits;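 active means membrane potential signal moves up or down beyond 5 SD from buffer-only wells, on both duplicate plates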
HEK293 MPD ctr 2-2: second check of TRPC6 modulator effects in parental HEK293 cells. shares compounds with TRPC6 inhibitor. membrane potential dye fluorescence; after compound, maximal acetylcholine stimulation. inhibition, % at 10 µM. 2,400 compounds, 14% hits. AID 488926;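 active means membrane potential signal drops by more than 5 SD from the mean control signal, in both duplicate plates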;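 further: plate controls were acetylcholine ECmax control wells for no effect and buffer only wells for full effect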
TRPC4 ctr mod: tests whether TRPC6 modulators also affect mouse TRPC4. shares compounds with TRPC6 inhibitor. HEK293 TRPC4/mu-opioid, membrane potential fluorescence. percent change from control (negative = decrease, positive = increase), % at 10 µM. 2,400 compounds, 69% hits. AID 488927;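 active means membrane potential signal moved up or down beyond 5 SD of buffer control wells, in both duplicate plates, actives on both sides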;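 further: plate controls were assay buffer wells for no effect and DAMGO maximal-effect wells for full effect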
TRPC4/MOR inh 2: second selectivity test of TRPC6 modulators against mouse TRPC4. shares compounds with TRPC6 inhibitor. HEK293 TRPC4/mu-opioid, membrane potential dye fluorescence; stimulated with maximal-effect DAMGO. inhibition, % at 10 µM. 2,400 compounds, 55% hits. AID 488928;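 active means drop in membrane potential signal beyond 5 SD of the control wells in both duplicate plates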;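 further: TRPC4 counter screen for TRPC6 hits run under conditions tuned for TRPC6 not TRPC4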
TRPC6 inh conf: confirmation of mouse TRPC6 inhibitors; inhibition, % at 10 µM; 3,300 compounds, 43% hits; HEK293-TRPC6, membrane potential dye, ACh-evoked depolarization; shares compounds with TRPC6 inhibitor;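 active means fluorescence ratio falls more than 5 SD below the full-stimulation control mean, in both duplicate runs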;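 further: integrated fluorescence ratio of peak minus minimum over baseline after agonist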
TRPC6 act confirm: confirmation of mouse TRPC6 activators. shares compounds with TRPC6 inhibitor. HEK293-TRPC6 membrane potential dye fluorescence, FDSS. activation, % at 10 µM. 2,800 compounds, 11% hits. AID 488961;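 active means ratio signal rise beyond 5 SD above unstimulated control wells' mean, seen in both duplicate runs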;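 further: plate controls were buffer EC0 wells for no effect and acetylcholine ECmax response for full effect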
An asterisk follows results filed as active; i = inactive; nt = not tested or not shown; + = active, no number.

SMILES	TRPC6 activator	TRPC4 potent	TRPC4 block	TRPC6 inhibitor	TRPC4 agonist	HEK293 MPD ctr-2	HEK293 MPD ctr 2-2	TRPC4 ctr mod	TRPC4/MOR inh 2	TRPC6 inh conf	TRPC6 act confirm	others
CCc1cc2c(=O)c(-c3nc(C)cs3)coc2cc1OC(C)C(=O)NCCO (stereo not given)	i	i	i	i	i	nt	nt	nt	nt	nt	nt
Cc1ccccc1-n1c(=O)n(Cc2ccco2)c(=O)c2[nH]cnc21	i	i	i	i	i	nt	nt	nt	nt	nt	nt
CCOC(=O)c1ccc(NC(=S)N(CCCN2CCCCCC2)Cc2ccco2)cc1	i	i	i	-5.7*	i	i	i	i	77%*	56%*	i
N=c1c(C(=O)NC2CCCC2)cc2c(=O)n3ccccc3nc2n1Cc1ccccc1	i	i	i	-5.2*	i	-170%*	i	-34%*	48%*	i	i
CC1C/C(=N/Nc2nc3ccccc3[nH]2)CC(C)(C)C1 (stereo not given)	i	i	i	-5.4*	i	i	i	i	48%*	i	i
COc1ccc2c(c1)C(C)=CC(C)(C)N2S(=O)(=O)c1ccc(NC(C)=O)cc1	14*	i	i	i	i	i	i	10%*	i	i	i
O=C(C1CCCN(Cc2ccccc2F)C1)N1CCCCC1 (stereo not given)	i	i	i	i	i	nt	nt	nt	nt	nt	nt
COc1ccccc1NC(=O)CCCN1C(=O)C2CC=CCC2C1=O (stereo not given)	i	i	i	i	i	nt	nt	nt	nt	nt	nt
Cc1ccc2c(ccn3cc4c(c(=O)n(C)c(=O)n4C)c23)c1	i	i	i	-7.2*	i	nt	nt	nt	nt	i	i	TRPC4 spec 2=i;TRPC4 spec=-25%*;HEK293 MPD ctr 2-1=i;HEK293 MPD ctr-1=-325%*
OCCCNc1ncnc2sc3c(c12)CCN(Cc1ccccc1)C3	i	i	i	-6*	i	-137%*	i	-38%*	i	i	i
O=C(c1ccccc1)c1ccc(OCC(O)CNC2CCCc3ccccc32)cc1 (stereo not given)	i	i	i	i	i	nt	nt	nt	nt	nt	nt
Cc1ccc(-c2ccc(OC(=O)c3ccc(=O)[nH]c3)c(C)c2)cc1	i	i	i	-5.1*	i	i	i	i	i	i	i
CCc1ccc(Nc2n[n+](-c3ccccc3)c(-c3ccc(N(CC)CC)cc3)s2)cc1	i	i	i	i	i	nt	nt	nt	nt	nt	nt
Cc1cn2c(N)c(C=C3C=C(Cl)C(=O)C(Cl)=C3)c(=O)nc2s1	83*	i	i	i	i	+	198%*	360%*	i	i	430%*
Cc1cc(NC(=O)CSc2nc(-c3ccccc3)c(C#N)c(=O)[nH]2)no1	i	i	i	i	i	nt	nt	nt	nt	nt	nt
CCOC(=O)N1CCN(Cc2nc(-c3ccc(OC)cc3)no2)CC1	i	i	i	i	i	nt	nt	nt	nt	nt	nt
N#Cc1c2c(c(NCCCN3CCOCC3)n3c1nc1ccccc13)CCC2	i	i	i	-6*	i	-173%*	70%*	-36%*	52%*	46%*	i
NCCOc1ccc(C23CC4CC(CC(C4)C2)C3)cc1	i	i	i	i	i	nt	nt	nt	nt	nt	nt
CC(=NCCCn1ccnc1)c1c(C)[nH]n(-c2ccc([N+](=O)[O-])cc2)c1=O	i	i	i	-5.5*	i	-208%*	i	-42%*	37%*	i	i
CCCN1CCC(=O)N([C@H](CSc2ccc(OC)cc2)Cc2ccccc2)CC1	i	i	i	i	i	nt	nt	nt	nt	nt	nt
COc1ccc(OC)c2sc(N(CCN(C)C)C(=O)c3ccc4ccccc4c3)nc12	i	12*	i	-7.6*	i	nt	nt	nt	nt	79%*	i	TRPC4 spec 2=i;TRPC4 spec=i;HEK293 MPD ctr 2-1=i;HEK293 MPD ctr-1=i
COc1ccc(-c2nn(-c3ccccc3C)cc2CNCCc2cnc[nH]2)cc1F	i	i	i	i	i	nt	nt	nt	nt	nt	nt
N=c1c(C(=O)NC2CCCCC2)cc2c(=O)n3ccccc3nc2n1Cc1ccccc1	i	i	i	-8*	i	-142%*	i	-36%*	50%*	46%*	i
CN(C)CCN(C(=O)c1ccc2c(c1)OCCO2)c1nc2cc3c(cc2s1)OCO3	i	i	i	-6.4*	i	-82%*	100%*	-24%*	92%*	88%*	i
C=CCOC(=O)C1=C(C)N(C)C(=O)NC1c1cc2c(cc1Br)OCO2 (stereo not given)	i	i	i	-5.4*	i	i	i	i	i	i	i
CCOC(=O)c1c(C)n(-c2ccccc2)c2ccc(O)c(CN(C)C)c12	i	i	i	-6.5*	i	-90%*	i	-18%*	65%*	69%*	i
Cc1cc(N2CCCC2)nc2ccccc12	i	i	i	-8.2*	i	nt	nt	nt	nt	53%*	i	TRPC4 spec 2=50%*;TRPC4 spec=-30%*;HEK293 MPD ctr 2-1=-6.5%*;HEK293 MPD ctr-1=-410%*

Screening results deposited in PubChem BioAssay by Johns Hopkins Ion Channel Center.
